The text below walks through data of ChEMBL document CHEMBL4411267, “Phloroglucinols from the Roots of Garcinia dauphinensis and Their Antiproliferative and Antiplasmodial Activities” (J Nat Prod, 2019).

Broadly, the IC50 is the concentration at which inhibition is half-maximal.

For experiment [1], the system named is A2780. The experiment can be described thus: Antiproliferative activity against human A2780 cells assessed as reduction in cell viability incubated for 48 hrs by Alamar blue assay. It is filed as functional, cell-based. Particulars: A2780, 48 h. (Resazurin is reduced to fluorescent resorufin, in cell work by metabolically active cells.)
Experiment [2] has as its system Plasmodium falciparum. In words: Antiplasmodial activity against Plasmodium falciparum Dd2 assessed as reduction in parasite viability incubated for 72 hrs by SYBR Green I dye based assay. It is filed as functional, organism-based. As to conditions: Dd2, 72 h. The essentials:
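Ring-stage parasite cultures at 1% parasitemia and 1% hematocrit, exposed to samples for 72 h at 37 °C under 5% CO2/5% O2/90% N2. Viability read by DNA quantitation with SYBR Green I in lysis buffer (0.33 μL dye per mL, 25 μL added). IC50 by nonlinear regression curve fitting; mean ± SD of three independent experiments.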

Experiment [3] can be described thus: Selectivity index, ratio of IC50 for antiproliferative activity against human A2780 cells to IC50 for antiplasmodial activity against Plasmodium falciparum Dd2. It is filed as functional.

The structures appear in SMILES notation.

For `CCC(C)C(=O)c1c(O)cc(O)c(C/C=C(\C)CCC=C(C)C)c1O` (stereo not drawn), the half-maximal inhibitory concentration (IC50) in experiment [1] is 12.4 µM. Take `CCC(C)C(=O)c1c(O)cc(O)c2c1O[C@](C)(CCC=C(C)C)[C@@H](O)C2` (stereo partly drawn) [EMPETRIKARINOL B]: the IC50 in experiment [1] came out at 10 µM. As for `C=C(C)CCC(Cc1c(O)cc(O)c(C(=O)[C@@H](C)CC)c1O)/C(C)=C/CC=C(C)C` (stereo partly drawn), the values for the concentration for half-maximal inhibition (IC50) in experiment [2] and in experiment [1] were 12 µM and 7 µM, respectively. `C=C1[C@@H](Cc2c(O)cc(O)c(C(=O)[C@@H](C)CC)c2O)CCC(C)(C)[C@@H]1CC=C(C)C`: the IC50 in experiment [2] came to 0.8 µM; in experiment [1] it was 15.2 µM. Further, in experiment [3], the “Ratio IC50” value amounted to 20.

`CC[C@H](C)C(=O)c1c(O)cc(O)c(CCC(C)(O)CCC=C(C)C)c1O` (stereo partly drawn): the IC50 in experiment [2] was 5.4 µM; in experiment [1], 6.4 µM. On to `C[C@@H]1CC[C@H]2[C@@H](C)C(=O)O[C@@H]3O[C@@]4(C)CC[C@@H]1[C@]32OO4` [ARTEMISININ], for which, in experiment [2], the 50% inhibitory concentration (IC50) amounted to 0.0085 µM. With `CC[C@H](C)C(=O)c1c(O)cc2c(c1O)C[C@@H]1C(C)(C)CCC[C@@]1(C)O2` (relative stereo), the 50% inhibitory concentration (IC50) in experiment [2] worked out at 14.1 µM. In the case of `CC(C)=CCC/C(C)=C/Cc1c(O)cc(O)c(C(=O)C(C)C)c1O`, the IC50 was determined as 12.5 µM in experiment [2] and 16.4 µM in experiment [1]. With `CC(C)=CCC/C(C)=C/CC/C(C)=C/CC[C@]1(C)CCc2cc(O)cc(C)c2O1` [DELTA-TOCOTRIENOL], the 50% inhibitory concentration (IC50) in experiment [2] turned out to be 5.3 µM; in experiment [1] it was 19.7 µM. As for `CC[C@H](C)C(=O)c1c(O)cc(O)c(CC(CCC(C)(C)O)/C(C)=C/CC=C(C)C)c1O` (stereo partly drawn), the half-inhibitory concentration (IC50) in experiment [2] is 8.3 µM. As for `CC[C@H](C)C(=O)c1c(O)cc(O)c(CC2=C(C)[C@@H](CC=C(C)C)C(C)(C)CC2)c1O`, the values for the 50% inhibitory concentration (IC50) in experiment [2] and in experiment [1] were 4.7 µM and 4.5 µM, respectively.
